# In ChEMBL document CHEMBL4602651, “Development of selective mono or dual PROTAC degrader probe of CDK isoforms” (Eur J Med Chem, 2020):
# Activity calls are given as the source filed them. No cut-off for these calls is given here.
# Assays:
# [1] = target: T1, Protein cereblon/Cyclin-dependent kinase 2/Cyclin-dependent kinase 9 (Homo sapiens, UniProt P24941+P50750+Q96SW2); test: Protac activity at CRBN/CDK2/CDK9 in AR-negative human PC3 cells assessed as induction of CDK2 protein degradation at 500 nM after 4 hrs by Western blot analysis; type: cell-based; conditions: PC-3
# Method in brief: (§1)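 PC-3 cells treated with 500 nM degrader for varying times. Lysates blotted for CDK2, CDK4, CDK6, CDK9, c-Myc and Mcl-1, each at 1/1000 primary antibody, with β-tubulin reference and chemiluminescent detection.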
# [2] = target: T1, Protein cereblon/Cyclin-dependent kinase 2/Cyclin-dependent kinase 9; test: Protac activity at CRBN/CDK2/CDK9 in human 22Rv1 cells assessed as CDK2 degradation at 0.25 to 10 uM after 12 hrs by Westernblot analysis; type: cell-based; conditions: CWR22R
# Method in brief: (§2)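 22Rv1, HCT-116 (RPMI 1640, 10% FBS) and MCF-7 cells treated with degrader at indicated concentrations for 12 h. CDK2 and CDK9 blotted with β-tubulin loading control.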
# PC-3 [3] = test: Induction of cell cycle arrest in human PC3 cells assessed as accumulation at S phase at 3 uM after 48 hrs by propidium iodide staining based flow cytometry (reference value: 17.96%); type: functional
# [4] = target: Protein cereblon/Cyclin-dependent kinase 6 (Homo sapiens) (UniProt Q00534+Q96SW2); test: Protac activity at CRBN/CDK6 in AR-negative human PC3 cells assessed as induction of CDK4 protein degradation at 500 nM after 24 hrs by Western blot analysis; type: cell-based; conditions: PC-3; method in brief: as §1
# CDK9/cyclin T1 = CDK9/cyclin T1 (Homo sapiens, UniProt P50750); test: Inhibition of tracer K10 binding to NanoLuc-CDK9/Cyclin T1 (unknown origin) expressed in human HEK293 cells after 1 hr in presence of ATP by NanoBRET assay; type: cell-based
# Method in brief: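 Cell-based target engagement run by a contract lab. HEK293 cells pretreated with NanoBRET Tracer K-10, then exposed to compound for 1 h with 10 µM ATP, and BRET signal read. 10-point, 3-fold dilutions from 1 µM. Staurosporine reference used 4-fold dilutions from 20 µM. IC50 from sigmoidal dose-response fit.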
# [5] = target: Protein cereblon/Cyclin-dependent kinase 9 (Homo sapiens) (UniProt P50750+Q96SW2); test: Protac activity at CRBN/CDK9 in AR-negative human PC3 cells assessed as induction of CDK9 protein degradation at 50 nM after 12 hrs by Western blot analysis; type: cell-based; conditions: PC-3
# Method in brief: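 PC-3 cells (DMEM/F12 1:1, 10% FBS, 1% pen/strep, 37 °C, 5% CO2) plated at 5 × 10^5 per well, exposed to compound for 12 h. RIPA lysates with protease inhibitors; 50 µg total protein run on 10% SDS-PAGE, transferred to PVDF, blocked in 5% milk/TBS-T. Probed with anti-CDK9 (1/1000), β-tubulin loading control, HRP secondary, chemiluminescence; bands scored as degradation detected or not.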
# [6] = target: T1, Protein cereblon/Cyclin-dependent kinase 2/Cyclin-dependent kinase 9; test: Protac activity at CRBN/CDK2/CDK9 in human MCF7 cells assessed as CDK9 degradation at 0.25 to 10 uM after 12 hrs by Westernblot analysis; type: cell-based; method in brief: as §2
# PC-3 [7] = test: Induction of cell cycle arrest in human PC3 cells assessed as accumulation at G0/G1 phase at 3 uM after 48 hrs by propidium iodide staining based flow cytometry (reference value: 59.80%); type: functional
# [8] = target: T1, Protein cereblon/Cyclin-dependent kinase 2/Cyclin-dependent kinase 9; test: Protac activity at CRBN/CDK2/CDK9 in AR-negative human PC3 cells assessed as reduction in Mcl-1 protein expression at 500 nM measured after 2 to 24 hrs by Western blot analysis; type: cell-based; conditions: PC-3; method in brief: as §1
# [9] = target: T1, Protein cereblon/Cyclin-dependent kinase 2/Cyclin-dependent kinase 9; test: Protac activity at CRBN/CDK2/CDK9 in AR-negative human PC3 cells assessed as induction of CDK2 protein degradation at 1 uM after 12 hrs by Western blot analysis; type: cell-based; conditions: PC-3
# Method in brief: (§3)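 PC-3 cells (5 × 10^5 per well) treated 12 h at single concentrations (50 nM, 500 nM, 1, 5 or 30 µM). RIPA lysates (50 µg) run on 10% SDS-PAGE and immunoblotted for CDK2, CDK5, CDK9 with β-tubulin loading control, then detected by chemiluminescence. Band intensities quantified densitometrically.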
# [10] = target: T1, Protein cereblon/Cyclin-dependent kinase 2/Cyclin-dependent kinase 9; test: Protac activity at CRBN/CDK2/CDK9 in AR-negative human PC3 cells assessed as CDK2 degradation at 250 nM preincubated with pomalidomide for 2 hrs and measured after 8 hrs by Western blot analysis; type: cell-based; conditions: PC-3
# Method in brief: (§4)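 PC-3 cells pretreated 2 h with 5 µM DMSO, FN-1501, pomalidomide or MG-132, then exposed to degrader at 250 nM for 8 h. Lysates probed for CDK2 and CDK9, β-tubulin as loading control. 50 µg protein per lane, 10% SDS-PAGE, chemiluminescent detection.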
# [11] = target: T1, Protein cereblon/Cyclin-dependent kinase 2/Cyclin-dependent kinase 9; test: Protac activity at CRBN/CDK2/CDK9 in AR-negative human PC3 cells assessed as reduction in c-Myc protein expression at 500 nM measured after 2 to 24 hrs by Western blot analysis; type: cell-based; conditions: PC-3; method in brief: as §1
# [12] = target: T1, Protein cereblon/Cyclin-dependent kinase 2/Cyclin-dependent kinase 9; test: Protac activity at CRBN/CDK2/CDK9 in AR-negative human PC3 cells assessed as induction of CDK9 protein degradation at 30 uM after 12 hrs by Western blot analysis; type: cell-based; conditions: PC-3; method in brief: as §3
# PC-3 [13] = test: Induction of cell cycle arrest in human PC3 cells assessed as accumulation at G0/G1 phase at 1 uM after 48 hrs by propidium iodide staining based flow cytometry (reference value: 59.80%); type: functional
# [14] = target: Protein cereblon/Cyclin-dependent kinase 2 (Homo sapiens) (UniProt P24941+Q96SW2); test: Protac activity at CRBN/CDK2 in AR-negative human PC3 cells assessed as induction of CDK2 protein degradation at 50 nM after 12 hrs by Western blot analysis; type: cell-based; conditions: PC-3; method in brief: as §3
# [15] = target: T1, Protein cereblon/Cyclin-dependent kinase 2/Cyclin-dependent kinase 9; test: Protac activity at CRBN/CDK2/CDK9 in AR-negative human PC3 cells assessed as CDK2 degradation at 250 nM preincubated with FN-1501 for 2 hrs and measured after 8 hrs by Western blot analysis; type: cell-based; conditions: PC-3; method in brief: as §4
# [16] = target: T1, Protein cereblon/Cyclin-dependent kinase 2/Cyclin-dependent kinase 9; test: Protac activity at CRBN/CDK2/CDK9 in AR-negative human PC3 cells assessed as induction of CDK9 protein degradation at 500 nM after 4 hrs by Western blot analysis relative to control; type: cell-based; conditions: PC-3; method in brief: as §1
# Sequence of Protein cereblon/Cyclin-dependent kinase 9 (Homo sapiens) (P50750 whole entry, looked up): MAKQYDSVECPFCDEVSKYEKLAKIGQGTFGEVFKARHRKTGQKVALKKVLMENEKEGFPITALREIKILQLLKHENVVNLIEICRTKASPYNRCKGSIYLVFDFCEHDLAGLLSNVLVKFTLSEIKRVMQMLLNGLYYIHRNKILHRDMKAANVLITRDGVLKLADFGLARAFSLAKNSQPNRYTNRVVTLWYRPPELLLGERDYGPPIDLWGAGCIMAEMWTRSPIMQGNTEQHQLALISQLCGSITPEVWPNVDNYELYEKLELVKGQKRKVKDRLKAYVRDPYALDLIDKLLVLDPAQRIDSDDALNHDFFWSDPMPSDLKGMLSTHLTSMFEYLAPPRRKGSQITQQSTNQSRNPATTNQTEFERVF
# Sequence of Protein cereblon/Cyclin-dependent kinase 9 (Homo sapiens) (Q96SW2 whole entry, looked up): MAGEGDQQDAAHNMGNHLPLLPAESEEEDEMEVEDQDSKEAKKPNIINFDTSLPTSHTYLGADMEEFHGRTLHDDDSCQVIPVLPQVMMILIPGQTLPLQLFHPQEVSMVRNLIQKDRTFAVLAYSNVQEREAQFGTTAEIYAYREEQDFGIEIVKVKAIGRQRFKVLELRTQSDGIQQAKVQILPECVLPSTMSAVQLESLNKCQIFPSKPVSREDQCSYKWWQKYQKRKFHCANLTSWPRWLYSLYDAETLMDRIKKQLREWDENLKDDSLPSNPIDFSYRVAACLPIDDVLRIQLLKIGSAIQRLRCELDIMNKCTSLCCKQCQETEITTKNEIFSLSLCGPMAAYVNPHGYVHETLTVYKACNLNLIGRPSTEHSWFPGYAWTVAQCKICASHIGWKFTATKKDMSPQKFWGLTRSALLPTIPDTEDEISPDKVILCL
# Sequence of Protein cereblon/Cyclin-dependent kinase 6 (Homo sapiens) (Q00534 whole entry, looked up): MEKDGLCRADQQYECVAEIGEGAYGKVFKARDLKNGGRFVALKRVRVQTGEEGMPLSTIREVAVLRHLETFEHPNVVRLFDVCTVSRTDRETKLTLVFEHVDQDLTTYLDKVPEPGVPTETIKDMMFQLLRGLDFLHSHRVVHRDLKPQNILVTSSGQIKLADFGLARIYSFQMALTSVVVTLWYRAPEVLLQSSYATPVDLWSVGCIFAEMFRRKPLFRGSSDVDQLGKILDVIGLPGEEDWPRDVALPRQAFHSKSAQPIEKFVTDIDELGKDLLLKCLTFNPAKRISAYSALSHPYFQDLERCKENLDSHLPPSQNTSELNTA
# Sequence of Protein cereblon/Cyclin-dependent kinase 6 (Homo sapiens) (Q96SW2 whole entry, looked up): as the sequence (Q96SW2 whole entry, looked up) above
# Sequence of CDK9/cyclin T1 (O60563 whole entry): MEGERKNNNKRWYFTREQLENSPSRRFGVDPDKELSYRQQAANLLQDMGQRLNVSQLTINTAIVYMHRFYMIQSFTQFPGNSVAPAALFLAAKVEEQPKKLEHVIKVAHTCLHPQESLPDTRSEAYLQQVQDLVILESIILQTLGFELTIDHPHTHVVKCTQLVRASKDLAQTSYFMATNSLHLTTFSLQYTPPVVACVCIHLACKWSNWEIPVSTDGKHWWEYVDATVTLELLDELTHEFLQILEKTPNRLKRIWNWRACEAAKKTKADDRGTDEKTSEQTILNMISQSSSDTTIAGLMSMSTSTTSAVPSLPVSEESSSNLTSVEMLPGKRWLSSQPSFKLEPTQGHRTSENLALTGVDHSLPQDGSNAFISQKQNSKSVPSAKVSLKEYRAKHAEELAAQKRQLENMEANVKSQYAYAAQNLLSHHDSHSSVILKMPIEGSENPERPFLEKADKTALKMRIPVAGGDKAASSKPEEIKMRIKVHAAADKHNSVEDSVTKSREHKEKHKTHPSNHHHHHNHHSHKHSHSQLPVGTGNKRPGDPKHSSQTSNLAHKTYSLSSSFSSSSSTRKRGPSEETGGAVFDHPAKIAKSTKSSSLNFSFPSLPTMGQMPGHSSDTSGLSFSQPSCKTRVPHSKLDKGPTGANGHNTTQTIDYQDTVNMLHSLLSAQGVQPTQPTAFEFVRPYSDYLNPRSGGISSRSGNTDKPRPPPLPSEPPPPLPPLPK
# Sequence of CDK9/cyclin T1 (P50750 whole entry): as the sequence (P50750 whole entry, looked up) above
structure (smiles),measurement,setting,value
O=C(CCC(=O)N1CCN(Cc2ccc(NC(=O)c3n[nH]cc3Nc3ncnc4[nH]ccc34)cc2)CC1)NCCNc1cccc2c1C(=O)N(C1CCC(=O)NC1=O)C2=O (configuration not stated),Activity,[1],Active
same,Activity,[2],Active
same,Activity,PC-3 [3],11.24%
same,Activity,[4],inactive
same,IC50,CDK9/cyclin T1,0.0145 µM
same,Activity,[5],Active
same,Activity,[6],Active
same,Activity,PC-3 [7],52.76%
same,Activity,[8],Active
same,Activity,[9],Active
same,Activity,[10],inactive
same,Activity,[11],Active
same,Activity,[12],Active
same,Activity,PC-3 [13],53.95%
same,Activity,[14],Active
same,Activity,[15],inactive
same,Activity,[16],> 80%
